Experimental data: the RNAGym collection of RNA variant scans (doi:10.1038/s41586-018-0170-7)

B1: tRNA (parent)
chain: GUUCCGUUGGCGUAAUGGUAACGCGUCUCCCUCCUAAGGAGAAGACUGCGGGUUCGAGUCCCGUACGGAACG

Variants of: B1
Test: yeast fitness, log relative to wild type (ln ratio); higher = fitter; tRNA-Arg(CCU), competitive growth, 37 C, 1 M NaCl
Procedure, shortened: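 Two independent transformations put a combinatorial tRNA-Arg(CCU) variant library on a HIS3 centromeric plasmid into BY4742 lacking the chromosomal gene. Pools were grown in SC-HIS at 30 °C for 4 generations, then in SC-HIS 1M NaCl at 37 °C for ~6.5 generations (~26.5 h), with three outputs taken per input. Fitness compares a genotype's generations with the wild type's as a natural log ratio. Those generations are OD-scaled log2 output/input frequencies, inverse-variance weighted across replicates, from 125 bp paired-end Illumina counts.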

Variant | yeast fitness (ln)
G1A G6A C46U C66U A70U | -0.0452
A43C C46U C66U A69G A70U C71U | -0.356
G6A C27U A43C A70G C71U | -0.304
U2G G6A C27U C46U C66U A69G A70G C71U | -0.216
G1A U2G G6A C27U C46U A69G A70U C71U | -0.379
U2G A43C A69G | 0.00792
G1A U2C G6A A43C C46U A69G A70G | -0.191
U2G A43C C46U C66U A69G C71U | -0.279
U2C G6A C46U C66U A69G C71U | -0.183
G1A U2C G6A C27U A43C C66U A70G | -0.3
U2G G6U C27U C66A A69G A70U C71U | -0.369
G6U A43C C66U A69G A70U C71U | -0.393
U2G G6A C27U C66U C71U | -0.238
G1A G6A C27U A43C C46U C66U A70G | -0.27
G6A A43C C66U A70G C71U | -0.26
U2C G6A C27U A43C C46U C66U A69G C71U | -0.281
U2G G6U C27U A43C C66U A69G A70U C71U | -0.411
U2G C27U A43C A69G A70U | -0.267
G1A U2C A43C C66U A69G A70G C71U | -0.287
U2C G6U C46U C66U A69G A70G | -0.066
G6U A69G A70G C71U | -0.282

Variant | yeast fitness (ln)
U2G G6U C46U C66U A70U | -0.0168
G6U C27U A43C C66A A69G A70U | -0.282
G1A U2C G6U | -0.00557
U2C G6U C46U C66A C71U | -0.211
U2G G6U C27U C46U C66A C71U | -0.147
G1A C66U A69G A70U | -0.174
U2C G6U A69G A70G | -0.133
G1A U2G G6A A43C C46U C66U C71U | -0.177
U2G G6A C27U C66U A69G A70G C71U | -0.272
U2G G6A C46U C66U A70U | -0.000351
U2C C27U C46U C66U A69G A70G C71U | -0.281
G1A U2C A43C C46U A69G A70U C71U | -0.384
G1A U2G C27U A43C | -0.182
U2C G6U C46U C66U A69G A70G C71U | -0.1
U2G G6U C27U A43C C46U C71U | -0.197
G1A U2C G6U C66U A69G A70G C71U | -0.221
G1A U2C G6U C66U A69G A70G | -0.362
G6U C27U A43C C66U A70U C71U | -0.372
U2G C27U C66A A69G A70G | -0.15
G1A U2G G6A C27U C66U A69G A70G | -0.431
C46U C66U A70U | -0.103

Variant | yeast fitness (ln)
U2G G6A C46U C66A A70U C71U | -0.106
G6U C27U A43C C46U A69G A70G | -0.339
U2G C27U A43C C46U C66A A69G C71U | -0.34
G1A U2G G6A C27U A43C A70U | -0.26
U2C G6U A43C A70U C71U | -0.198
U2C C46U C66A A69G A70G C71U | -0.128
U2C C27U C46U C66U | -0.0297
G1A G6A A43C A69G A70G | -0.301
U2G C46U C71U | -0.0759
G1A U2C G6U A69G A70G C71U | -0.367
U2C A43C C46U C66A A69G A70U | -0.0111
U2G G6A C66U A69G A70U | -0.00753
G1A A43C C46U C66U | -0.151
U2G G6A A43C C66U A69G A70G | -0.257
G1A U2C G6A C27U C46U C66U A69G A70U | -0.0756
U2C C27U A43C A69G A70U C71U | -0.266
G1A U2G A43C C46U | -0.042
U2G G6U C27U A43C C66U A69G A70U | -0.466
G1A U2C G6A C27U A43C A70U C71U | -0.186
G1A C46U C71U | -0.01
U2G G6U C27U C46U C66U A70G | -0.176

Variant | yeast fitness (ln)
U2G G6A A43C C46U C66A A69G A70U | -0.0569
U2C G6A C27U C66U A69G A70G | -0.0504
U2G G6A C27U A43C C46U C66U A69G C71U | -0.377
U2G G6U C27U | -0.0917
U2C G6A C27U A43C C46U C66A C71U | -0.216
U2C G6A C27U C46U C66A C71U | -0.101
U2G G6U C46U C66A C71U | -0.0521
G1A G6A C27U A43C A70G | -0.21
U2C G6U C27U C46U A69G A70G | -0.274
U2G G6U C46U C66A A70U | 0.00118
G1A U2C G6U A43C C66A A70G | -0.0507
G1A U2C G6A A69G A70G C71U | -0.187
U2C G6A C27U A69G A70U | -0.115
U2C C66U A69G A70G C71U | -0.101
C27U C46U C66U A70U | -0.0808
G1A G6A A43C C46U C66U A70G | -0.194
U2G G6A C66U A70G | -0.0683
G6U C27U A43C C46U C66U A69G C71U | -0.432
G6A C71U | -0.23
G1A U2G C27U C46U C66U A69G A70U C71U | -0.429
